Laboratory results: ChEMBL document CHEMBL4513216, “Probing the Open Global Health Chemical Diversity Library for Multistage-Active Starting Points for Next-Generation Antimalarials” (ACS Infect Dis, 2020)

Test: Toxicity liver stage against HepG2, at 10uM
Type: cell-based
Parameters: test concentration 10 uM, cell line HepG2-A16-CD81EGFP
Conditions: human, HepG2-A16-CD81EGFP cells; read-out: INHIBITION
Outline: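 Uninfected HepG2-A16-CD81EGFP cells, 3 × 10^3 per well, 1536-well, plated on prespotted compound at 10 μM final, parasite-free screening media added to match infected plates; puromycin 10 μM positive, DMSO 0.5% negative; run in parallel with 48 h PbLuc assay at 37 °C, 5% CO2; viability by CellTiter-Glo luminescence, normalized to controls.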

| SMILES | cytotoxicity at 10 µM |
| --- | --- |
| CCN(C1CCS(=O)(=O)C1)S(=O)(=O)c1cccc2cc(C)cnc12 (configuration not stated) | -11% |
| OCc1ccc(OCC(F)(F)F)cc1 | -11.9% |
| Cc1nc2oc(C(=O)N3CCOCC3)c(N)c2c2c1CCCC2 | -2.8% |
| CC1CCN(C(=O)c2cn(-c3cc(N4CCOCC4)ncn3)cn2)CC1 | 1.75% |
| Cc1nn(C2CCS(=O)(=O)C2)c(C)c1CC(=O)NCc1ccccc1Cl (configuration not stated) | -0.178% |
| COc1ccc(CN2CCO[C@H]3CN(C(C)=O)CC[C@H]3C2=O)cc1 | -138% |
| CS(=O)(=O)N1CC[C@@H]2OC(COCC(=O)N3CCCC3)CC[C@@H]21 (some centres not stated) | 1.56% |
| COc1nn(C)c2c1CCCN(C(=O)c1ccc(C)c(F)c1)C2 | 8.21% |
| Cn1cc(C[C@H]2[C@H](O)CCN2C(=O)C2CCCC2)cn1 | -3.49% |
| CN(Cc1cn2c(n1)CN(C(=O)C1CCOCC1)CC2)Cc1ccco1 | -1.46% |
| C[C@H]1C(=O)NC[C@H]2CN(Cc3ccccc3)C[C@H]21 | 1.47% |
| O=C(NCCN1CCOCC1)c1ccn(COc2ccc(F)cc2)n1 | 6.17% |
| CCc1noc(C2CCCCN2C(=O)c2cccnc2)n1 (configuration not stated) | 8.52% |
| CC(=O)N1CCCC(c2ccnc(Nc3cnccn3)c2)C1 (configuration not stated) | 9.37% |
| Cn1ncc(Cl)c1C(=O)N1CCC(c2nnsc2S(C)(=O)=O)CC1 | -4.7% |
| CN(C)S(=O)(=O)N1CCC(c2n[nH]cc2-c2ccnc(N)c2)C1 (configuration not stated) | 8.81% |
| CNc1cccc(C2CCN(C(=O)c3cccnc3)CC2)n1 | -7.27% |
| CO[C@H]1CN(Cc2cc(F)ccc2F)CC[C@@]12CCCO2 | -8.49% |
| COc1ccccc1-c1cc(C(=O)N(C)C)c2cnn(C)c2n1 | 10.6% |
| CC(=O)c1sc(Nc2ccc(Cl)cn2)nc1C | 41.9% |
| Cc1cc(-n2c(C)cn(CN(C)CC3CC3)c2=O)no1 | -2.95% |

| SMILES | cytotoxicity at 10 µM |
| --- | --- |
| COCCC1(C(=O)NCCc2nncn2C2CC2)CCC1 | -9.22% |
| O=C(c1cscn1)N(CCCO)S(=O)(=O)c1cccs1 | -11.3% |
| O=C(Cc1ccon1)Nc1cncc(Br)c1O | 7.06% |
| Cc1nc(C)c(C(=O)N2Cc3cc(F)ccc3CC2C)o1 (configuration not stated) | 6.07% |
| CCC(C)(NC(=O)CCN1CCOC1=O)C(=O)OC (configuration not stated) | -16% |
| CC(C)C(=O)NCc1cc(Br)ccc1F | -3.98% |
| COC(=O)CCNC(=O)c1ccc(OCc2ccccc2)nc1 | 4.93% |
| OCCN(Cc1cccnc1)c1ccc(Br)cn1 | 21.4% |
| O=C(CN(Cc1cccc(F)c1)CC1CCCO1)N1CCCC1 (configuration not stated) | -7.29% |
| Cc1cc(C)c(CNC(=O)N2CCC(N3CCNC3=O)CC2)c(C)c1 | -2.22% |
| CC(C)NC(=O)CCNC(=O)Nc1cnn(-c2ccccc2Cl)c1 | 1.75% |
| Cn1cccc1C(=O)OCCNC(=O)c1ccccc1 | 14.7% |
| CC(C)NC(=O)c1cccc(NC(=O)CCCc2nc(C(C)C)no2)c1 | 5.51% |
| COc1ccc(C(=O)Cn2cnnc2[S+](C)[O-])cc1Cl (configuration not stated) | -8.17% |
| Cc1cccc(CNC2CCN(CCc3ccncc3)CC2)c1C | -9.04% |
| Cc1nn(C)c(C)c1OCC(=O)NCc1cccc(CO)c1 | -7.73% |
| Cc1ccc(F)c2c1N(C(=O)c1cn(CC(=O)N(C)C)nn1)CCC2 | -9.17% |
| O=C(Nc1ccccc1)NC1CCN(C2CCOC2)CC1 (configuration not stated) | 7.76% |
| Cc1[nH]ccc1C(=O)N(Cc1ccc(O)cc1)CC1CC1 | 6.99% |
| O=C(CC1CCCO1)NCCc1ccccc1Br (configuration not stated) | 5.63% |
| CC(C)(NC(=O)c1cnc(-c2ccccc2F)s1)C(N)=O | 6.96% |

| SMILES | cytotoxicity at 10 µM |
| --- | --- |
| COc1ccccc1-c1csc(NC(=O)N2CCN(C)CC2C)n1 (configuration not stated) | -3.24% |
| O=C(CCCNC(=O)Nc1ccc(F)cc1F)Nc1cn[nH]c1 | 9.19% |
| CCOCC(=O)NCC(C)(O)c1cc(C)oc1C (configuration not stated) | 1.85% |
| Cc1nc(S(=O)(=O)N2CCC3(CCCCC3)C2)cn1C | -4.2% |
| Cc1cc(-c2nc(C3(NC(=O)OC(C)(C)C)CCC3)no2)on1 | 5.98% |
| CCN(c1ccc(C(=O)N(Cc2cnn(C)c2)C(C)C)cn1)C(C)C | 16.2% |
| Cc1cc(C(=O)N2CCS(=O)(=O)CC2)c(C)o1 | -16.8% |
| COc1ccccc1OCC(=O)Nc1ncccc1OC(F)F | 7.25% |
| Cc1nc(Cn2c3c(ccc2=O)CC(NC(N)=O)CC3)cs1 (configuration not stated) | 9.79% |
| CC(=O)c1ccccc1-c1cc(C(=O)O)cc(S(=O)(=O)NC(C)C)c1 | 0.476% |
| Cc1nc(-c2ccncc2)ncc1C(C)NC(=O)C1=NN(C)C(=O)CC1 (configuration not stated) | -0.205% |
| O=C(CN1CCOCC1)N1CCC2(CCCN(C3CCOCC3)C2=O)C1 (configuration not stated) | -129% |
| O=C(NCC1(O)CCCCC1)c1coc(COc2cccc(F)c2)n1 | -136% |
| Cc1cc(C[C@@H]2COC[C@@H]2NC(=O)CCN2Cc3ccccc3C2)on1 | 3.86% |
| CCOCc1nc2c(c(N3CC=CC3)n1)CCN(CC1CC1)CC2 | -21.2% |
| Cc1ccccc1N1CC(C)N(Cc2ccc(C)c(F)c2F)CC1=O (configuration not stated) | -1.66% |
| Nc1nc(CCC(=O)N2C[C@@H](CN3CCCC3)C[C@H](CO)C2)n[nH]1 | -0.445% |
| O=C(NC1CCC1)c1cccc(S(=O)(=O)NCc2nc(C3CC3)no2)c1 | -0.0264% |
| Cc1cnn(C(C)C(=O)NCC2CCN(c3cnn(C)c(=O)c3)CC2)c1 (configuration not stated) | 2.81% |
| Cc1cc2ccccc2n1CCC(=O)N1CCC[C@H]1C(N)=O | -0.338% |
| O=C(NCC1CCS(=O)(=O)C1)c1ccc2cccc(Cl)c2n1 (configuration not stated) | -10.1% |

| SMILES | cytotoxicity at 10 µM |
| --- | --- |
| CCc1cc(N(C)Cc2noc(C(C)C)n2)nc(N2CCOCC2)n1 | 0.515% |
| CC(C)N1CCC(CC(=O)N2CCCCC2CCn2cccn2)CC1 (configuration not stated) | -3.77% |
| O=C1CC2(CCCC2)CC(=O)N1Cc1nc2ncccn2n1 | 2.49% |
| c1ccc2c(c1)CC(Cc1cc(N3CCCC3)cnn1)CCO2 (configuration not stated) | -5.5% |
| CC(C)C(C)n1nccc1NC(=O)Cn1cnc2ccccc21 (configuration not stated) | 10.8% |
| COc1ccc([C@@H]2CN(c3cnccn3)C[C@H]2N(C)C)cc1 | 6.55% |
| Cn1ncc(NC(=O)c2noc3c2CCCC3)c1C(=O)N1CCCCC1 | -13.4% |
| COc1ccccc1CNC(=O)C[S+]([O-])Cc1cc(C)on1 (configuration not stated) | -4.92% |
| Cc1cnn(CC2CCCN2C(=O)c2c(C)noc2C(C)C)c1 (configuration not stated) | -0.502% |
| Cc1cnn(C2CCCN(C(=O)Cc3cn4ccsc4n3)C2)c1 (configuration not stated) | -4.89% |
| O=C(c1cnc(-c2ccccn2)s1)N1CCCC1Cn1cccn1 (configuration not stated) | -5% |
| COc1ccccc1C(=O)NC(CC(=O)O)c1cccs1 (configuration not stated) | -0.337% |
| COCCN1C[C@@H]2CN(Cc3ccoc3)CCC[C@]2(C(=O)O)C1 | -139% |
| c1cncc(COCc2nnn3c2CN(Cc2ccsc2)CC3)c1 | 6.4% |
| O=C(NCc1cn2c(n1)CN(Cc1ccccn1)CC2)C1CCC1 | 7.49% |
| CNC(=O)c1cc2c(nc1NCC1CC1)CCN(S(C)(=O)=O)CC2 | 5.57% |
| Cc1ccc(CN2Cc3nccn3CC(Cn3cncn3)C2)s1 (configuration not stated) | -141% |
| CC1CCC(n2cc3nc(N)[nH]cc-3c2=O)CC1 (configuration not stated) | -0.0237% |
| Cc1nc(=O)c(CC(=O)N2C[C@H]3CC[C@@H](C2)N(CC2CCC2)C3)c[nH]1 | 1.43% |
